According to publication PMC11557630 (Targeted Oncology, 2024):

Columns and labels:
[1] = tested on: PARP inhibitor-resistant ovarian cancer; conditions: adavosertib monotherapy arm; cited from earlier work
[2] = tested on: patients with relapsed extensive-stage SCLC; assay: Safety and tolerability; format: in vivo, human; conditions: part B SCLC cohort
Procedure, shortened: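 Oral adavosertib 200 mg once daily on days 1–3 and 8–10 of a 21-day cycle, plus continuous oral olaparib 200 mg twice daily. AEs were graded by CTCAE v4.03 and assessed by physical examination, vital signs (blood pressure, pulse, body temperature) and laboratory parameters, from enrollment through post-treatment follow-up. Safety data were summarized descriptively.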

[3] = tested on: patients with refractory solid tumors; assay: Safety and tolerability; format: in vivo, human; conditions: for Patients with AEs causally related to adavosertib: 12 patients
Procedure, shortened: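 Open-label, multicenter escalation: oral adavosertib 175 mg twice daily on a 3-days-on/4-days-off schedule, plus continuous oral olaparib 200 mg twice daily, in 21-day cycles. DLTs were recorded in cycle 1, a window extendable up to 2 weeks after drug-related delays; DLT-evaluable patients received >75% of planned doses. AEs were graded by CTCAE v4.03 via examination, vital signs and laboratory tests.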

cell kill activity = conditions: preclinically determined; no reference given; cited from earlier work
[4] = Plasma pharmacokinetics of adavosertib and olaparib, part A; format: in vivo, human
[5] = in combination with olaparib, cohort 4.2
[6] = in combination with olaparib, cohort 7.4
[7] = with adavosertib 175 mg bid vs olaparib alone

Compound: C=CCn1c(=O)c2cnc(Nc3ccc(N4CCN(C)CC4)cc3)nc2n1-c1cccc(C(C)(C)O)n1 [adavosertib]
- Clinical benefit rate [1]: 63%
- AEs leading to dose reductions of adavosertib [2]: one
- AEs leading to interruptions of adavosertib [2]: three
- Patients with an AE leading to dose reduction of adavosertib ([3]; cohort 4.2, five patients): 35.7%
- Patients with an AE leading to dose interruption of adavosertib ([3]; cohort 4.2, seven patients): 50.0%
- Patients with an AE leading to dose interruption of adavosertib ([3]; cohort 7.4, five patients): 38.5%
- Patients with an AE leading to dose reduction of adavosertib ([3]; cohort 7.4, three patients): 23.1%
- MTD for adavosertib bid ([3]; days 1–3, 8–10/21-day cycle, plus continuous olaparib 200 mg bid (cohort 4.2)): 175 mg
- Anemia causally related to adavosertib [3, 5]: 35.7%
- Decreased appetite causally related to adavosertib [3, 5]: 50.0%
- Diarrhea causally related to adavosertib [3, 5]: 50.0%
- Fatigue causally related to adavosertib [3, 5]: 64.3%
- Nausea causally related to adavosertib [3, 5]: 50.0%
- Patients with AEs causally related to adavosertib [3, 5]: 85.7%
- Patients with serious AEs causally related to adavosertib ([3]; in combination with olaparib, cohort 4.2, three patients): 21.4%
- Anemia causally related to adavosertib [3, 6]: 38.5%
- Decreased appetite causally related to adavosertib [3, 6]: 30.8%
- Diarrhea causally related to adavosertib [3, 6]: 38.5%
- Fatigue causally related to adavosertib [3, 6]: 15.4%
- Nausea causally related to adavosertib [3, 6]: 23.1%
- Patients with AEs causally related to adavosertib [3, 6]: 92.3%
- Patients with serious AEs causally related to adavosertib ([3]; in combination with olaparib, cohort 7.4, one patient (dizziness)): 7.7%
- Patients with CTCAE grade ≥ 3 events causally related to adavosertib ([3]; in combination with olaparib, part A overall, 52 patients): 43.7%
- AEs with an outcome of death considered causally related to adavosertib ([3]; part A overall, sepsis, not a result of a DLT): one
- Target adavosertib plasma concentration range for cell kill activity (cell kill activity): 0.5 to 1 µM

Compound: O=C(c1cc(Cc2n[nH]c(=O)c3ccccc23)ccc1F)N1CCN(C(=O)C2CC2)CC1 [olaparib, reference compound]
- Ratio of olaparib plus adavosertib to olaparib alone for AUC0–10 and/or Cmax ([4]; in some patients (high outliers)): exceeded 2
- Difference between exposure to olaparib in the presence of adavosertib and to olaparib alone ([4]; part A): no statistically significant difference
- Olaparib Cmin,ss compared with the IC95 in preclinical studies ([4]; part A, Supplementary Fig. 3): comparable
- Increase in olaparib AUC0–10 [4, 7]: 33%
- Increase in olaparib Cmax [4, 7]: 18%
- AEs leading to interruptions of olaparib [2]: five
- Patients with an AE leading to dose interruption of olaparib ([3]; cohort 4.2, nine patients): 64.3%
- Patients with an AE leading to dose reduction of olaparib ([3]; cohort 4.2, three patients): 21.4%
- Patients with an AE leading to dose interruption of olaparib ([3]; cohort 7.4, eight patients): 61.5%
- Patients with an AE leading to dose reduction of olaparib ([3]; cohort 7.4, three patients): 23.1%
